The text below walks through data of the RNAGym collection of RNA variant scans (doi:10.1126/science.aae0568).

The labels stand for the following.
B1: tRNA (parent)
chain: GUUCCGUUGGCGUAAUGGUAACGCGUCUCCCUCCUAAGGAGAAGACUGCGGGUUCGAGUCCCGUACGGAACG

Variants at the floor of the assay were thinned out.

The variants in this data set derive from B1. Briefly: yeast fitness relative to wild type (ratio to wild type); higher = fitter; tRNA-Arg(CCU), competitive growth, 37 C, YPD. The essentials: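 The tRNA-Arg(CCU) gene variants were made by chemical synthesis with a 3% per-site mutation rate at 69 sites and inserted at the native genomic locus of Saccharomyces cerevisiae. After pooling, the strains were competed in YPD at 37°C for 24 hours in six parallel replicates. Gene amplicons from the start population and each end population were read by 100-nucleotide paired-end sequencing, and Darwinian fitness relative to wild type was taken from genotype frequency changes. Genotypes needed ≥ 100 starting reads, and estimates < 0.5 were set to 0.5.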
C5A U26C: the yeast fitness is 0.954.

Consider C5A U16A C22G C30A, for which the yeast fitness is at most 0.5. Regarding C5G C11G A14U A15U C61U G68C, the yeast fitness is at most 0.5. Regarding C5G C33A C34G G50A, the yeast fitness is at most 0.5. The result for C5G C22U C62A A65C reads at most 0.5; that for C5G C29G G41C A57U, at most 0.5; that for C5A U26A A42C, at most 0.5.

Take C5G A14U G68C: the yeast fitness was at most 0.5.

Consider C5G A43C G48A U59G, for which the yeast fitness was at most 0.5. For the variant C5G C30G C61G, the yeast fitness is at most 0.5.

As for C5G A14C C29A C31G U54A A70U, the yeast fitness stood at 0.545. The result for C5G A20G A36C A42G reads at most 0.5.

With C5G A42C A57C G68U, the yeast fitness was at most 0.5. The result for C5G A43C G67A reads 0.565. The result for C5G C11A A15G G18A C30G reads 0.587. As for C5G C34A A36C A42G, the yeast fitness is at most 0.5. The result for C5G C30U A36U G51C reads at most 0.5; that for C5A U54A, 0.699; that for C5G C27A C49A, at most 0.5. The result for C5G A21G G44A G58C reads 0.616; that for C5G A14U G25A C33A C61U, at most 0.5; that for C5G C24G C34G C46U C61A A70U, at most 0.5. Consider C5G C31G, for which the yeast fitness was 0.824.

On to C5G C31A, for which the yeast fitness turned out to be 0.79. The result for C5G C11A A20C C22G C30U C31G C61A G67A reads at most 0.5; that for C5G C11A A14G G25C C29G C60A, at most 0.5; that for C5G C11A A14G G25C C29G C60G, at most 0.5. The result for C5G A45U G68C reads at most 0.5; that for C5G C33G A40U A65C, at most 0.5. For C5A U35G C60G, the yeast fitness is at most 0.5. C5G C46G C49G C62A: the yeast fitness is at most 0.5. The result for C5G A36G G44C reads 0.672; that for C5G C11G A42G G68A, at most 0.5; that for C5G C11A A40U U64C, 0.536.

Consider C5G A42G U64C, for which the yeast fitness turned out to be 0.72. The result for C5G A42G U64G reads 0.637. The result for C5A U16C C22U reads 0.612. The result for C5G A43G A69C reads 0.615; that for C5G C31G A57C, 0.502. Regarding C5G C31U G52A, the yeast fitness came out at 0.612. The result for C5G C11G A14U A15U A65G reads at most 0.5. The result for C5G A14C G25A U32C G41C G50A C61G reads at most 0.5.

For C5G C34A A36U G51C G56A, the yeast fitness is 0.797.

As to C5G C11G U35C, the yeast fitness came to 0.643.

As for C5G A21C A43U A70G, the yeast fitness is at most 0.5. The result for C5G C30G G38C G56C reads 0.621; that for C5G C24U G56C, at most 0.5; that for C5G A37U C46U, 0.536. Turning to C5A U26A C27G C30G A36U G38C C46U C49G A65U, the yeast fitness is at most 0.5. The result for C5G A21G A45U A69U reads 0.634; that for C5A U35G C60U C62G A70G, at most 0.5; that for C5G A36U C61U, at most 0.5. The result for C5G C22G A45G A65U reads at most 0.5. The result for C5G A14C A37G reads at most 0.5; that for C5G C24A A42U A57C U64A, at most 0.5; that for C5G C46U A57C, 0.552. For C5G C30U C31G C46U, the yeast fitness is at most 0.5. The result for C5G C30U G50C reads at most 0.5; that for C5G A15G A21G G25C C33U G68A, at most 0.5; that for C5A U28C, 0.784. As for C5G C29G C46G, the yeast fitness was at most 0.5. The result for C5G C27U reads 0.651. In the case of C5G C27A, the yeast fitness came to 0.709. For C5G A20G C46U, the yeast fitness came to 0.638.

As for C5G C11G A42C C49U, the yeast fitness is at most 0.5. The result for C5G C30U C31G reads 0.79; that for C5G A21C G51A G58A, at most 0.5. The result for C5G A15G C24G C60A reads at most 0.5; that for C5A U26G C60G C61U, at most 0.5; that for C5G C31U A36C G38A, 0.557. The result for C5G C29U C31G G44C reads 0.556; that for C5G C11A A14G G25C C29G C66U, at most 0.5.

Take C5A U19C C27U C29G C34A A42C U54A: the yeast fitness is at most 0.5.

Turning to C5G C24U A43U C55U G68C, the yeast fitness was at most 0.5. With C5G A14C C29U C33G, the yeast fitness is at most 0.5.

As to C5G A14C A37G C62G A69U, the yeast fitness is at most 0.5. The result for C5A U32G C55U reads at most 0.5; that for C5G A20U A37G U64A, 0.577; that for C5G C34G C62U, 0.531.

As for C5G C11G G12A C46U, the yeast fitness was at most 0.5. The result for C5G A45G reads 0.984; that for C5G A45U, 1.01; that for C5A U28G C66U, at most 0.5.
